Experimental data published in ChEMBL document CHEMBL5260803, “Discovery of Novel, Orally Bioavailable β-Amino Acid Azaindole Inhibitors of Influenza PB2” (ACS Med Chem Lett, 2017).

Key:
Format in all cases: functional, organism-based
Influenza A virus [1] = assay: Antiviral activity against oseltamivir resistant Influenza A virus A/Georgia/20/2006 (H1N1) infected in MDCK cells incubated for 72 hrs by cell protection assay
In short: (§1)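 MDCK cells incubated with test compound and influenza A virus for 72 h. EC50 is the concentration giving 50% cell protection, reported as the mean of N=3. Oseltamivir resistant or sensitive status was assigned by externally validated phenotypic or genetic analysis.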

Influenza A virus [2] = assay: Antiviral activity against oseltamivir resistant Influenza A virus A/Texas/12/2007 (H3N2) infected in MDCK cells incubated for 72 hrs by cell protection assay; in short: as §1
Influenza A virus [3] = assay: Antiviral activity against oseltamivir resistant Influenza A virus A/Texas/48/2009 (H1N1) infected in MDCK cells incubated for 72 hrs by cell protection assay; in short: as §1

CC(C)(C)[C@@H](CC(=O)O)Nc1nc(-c2c[nH]c3ncc(F)cc23)ncc1F
EC50 (Influenza A virus [1]): 2 nM | EC50 (Influenza A virus [2]): 30 nM | EC50 (Influenza A virus [3]): 2 nM
